These results are taken from paper PMC7056512 (Cancer research, 2020).

Test [1] relates to Det562 HNSCC cells. Description: clonogenic survival assay. As to conditions: read-out: IC50, clonogenicity, drug 24h, then 9 days growth. Type of test: cell-based, human.
A further test has as its system Myc in 067C cells. Put plainly: Western blot densitometry of Myc. The class given is cell-based, human. Particulars: 24h.
Test [2] deals with 036C cells. Description: SRB antiproliferative assay. Type of test: cell-based, human. As to conditions: read-out: IC50, antiproliferative. (Sulforhodamine B stains cellular protein and so reports cell mass.)
The subject of test [3] is 013C cells. Description: protein synthesis, methionine analog incorporation. Type of test: cell-based, human. Particulars: 10nM.
In test [4] the test system is 036C cells. Description: nonadherent sphere formation. Type of test: cell-based, human. As to conditions: 1,000nM, 10 days. The gist of the method:
(§1)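 3x10^3 cells/well in ultra-low-attachment wells with serum-free DMEM/F12 plus 10ng/ml EGF and 10ng/ml bFGF; medium supplemented on days 4, 7 and 10. Spheres (>50µm) imaged, counted and sized (diameter) at day 10. Replicates: 013C n=4 (16 wells); 036C, 049C and 067C n=3 (12 wells).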

Test [5] has as its system Det562 HNSCC cells. Particulars: read-out: IC50, proliferation.
The subject of another test is CUHN013 CSCs. Description: sphere formation by CSCs sorted from PDX tumors. As to conditions: 1,000nM. The class given is cell-based, human.
For test [6], the system named is 049C cells. Put plainly: nonadherent sphere formation. The class given is cell-based, human. As to conditions: 1,000nM, 10 days. The gist of the method: as §1
The test system of a further test is 013C, 049C, 067C cells. Put plainly: ribosome profiling. The class given is cell-based, human. As to conditions: 1,000nM, 6h. The gist of the method: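 Cells grown 48h in 10cm dishes to ~75% confluence, then treated 6h with DMSO or test compound at 1,000nM. Libraries built with the TruSeq Ribo Profile mammalian protocol. Total mRNA fragments and ribosome-protected fragments sequenced on Illumina HiSeq. RPF counts normalised to RNA-seq, with a >2-fold enrichment cutoff.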

The subject of the next test is CUHN004 PDX. Description: PDX efficacy study. The class given is in vivo, Athymic Nude-Foxn1^nu mice.
Test [7] has as its system 067C cells. Description: protein synthesis, methionine analog incorporation. The class given is cell-based, human. Particulars: 1nM.
The next test deals with CUHN004 CSCs. Description: sphere formation by CSCs sorted from PDX tumors. The class given is cell-based, human. Particulars: 1,000nM. Put shortly:
(§2)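 CSCs sorted from PDX tumours plated at 1x10^4 per well in ultra-low-attachment wells. Medium was serum-free DMEM/F12 with 10ng/ml EGF and 10ng/ml bFGF, supplemented on days 4, 7 and 10. After 14 days, all spheres >50µm imaged, counted and diameter measured.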

For test [8], the system named is 067C cells. Put plainly: nonadherent sphere formation. Type of test: cell-based, human. As to conditions: 1,000nM, 10 days. The gist of the method:
as §1

Another test relates to CUHN036 PDX. Put plainly: PDX efficacy study. Particulars: for T/C (treatment vs control): twice weekly, day 28. Type of test: in vivo, Athymic Nude-Foxn1^nu mice. Put shortly:
(§3)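 Tumor pieces from 4th-8th-generation PDX implanted on both flanks of 6-10-week-old female mice. Anesthetized mice shielded except flank tumors and irradiated at 3 Gy (115 cGy/min) twice weekly for four weeks. Test compound given IP at 60mg/kg right after irradiation and 6h later. Tumors measured twice weekly. ALDH+CD44high CSC fraction measured by flow cytometry on day 28, then related to tumor treatment/control ratio by linear regression.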

In test [9] the test system is HNSCC cells and patient-matched CAFs. Description: protein synthesis, methionine analog incorporation. Type of test: cell-based, human. Particulars: for suppression of translation: 100nM, all cells; for inhibition of protein synthesis: at concentrations between 10 and 100nM, 1.5h treatment.
For test [10], the system named is 067C cells. Put plainly: SRB antiproliferative assay. Type of test: cell-based, human. Particulars: read-out: IC50, antiproliferative.
In test [11] the test system is 013C cells. Put plainly: nonadherent sphere formation. Type of test: cell-based, human. As to conditions: 1,000nM, 10 days. Put shortly:
as §1

Another test deals with Myc in 013C cells. Description: Western blot densitometry of Myc. Type of test: cell-based, human. As to conditions: 24h. Background: A western blot detects proteins with antibodies after separation by electrophoresis.
Another test concerns CUHN036 CSCs. Put plainly: sphere formation by CSCs sorted from PDX tumors. As to conditions: 1,000nM. Type of test: cell-based, human. The gist of the method: as §2
Test [12] addresses cap-independent translation of capless luciferase mRNA. Put plainly: in vitro translation of uncapped poly. The class given is biochemical, rabbit. As to conditions: read-out: IC50, in vitro cap-independent translation; 30 min at 30°C.
Another test relates to CUHN047 PDX. Description: PDX efficacy study. Particulars: for T/C (treatment vs control): twice weekly, day 28. The class given is in vivo, Athymic Nude-Foxn1^nu mice. Put shortly:
as §3

The subject of test [13] is HNSCC cancer cells (Detroit562, FaDu). Description: clonogenic radio-modulation. Type of test: cell-based, human. Particulars: multiple SVC112 doses.
Test [14] deals with eEF2 release from the ribosome (Homo sapiens, UniProt P13639). Description: co-immunoprecipitation of eEF2 with ribosomal protein RPL13a. The class given is cell-based. Particulars: 100nM; 013C and 036C cells.
The test system of another test is Myc in 049C cells. Description: Western blot densitometry of Myc. The class given is cell-based, human. Particulars: 24h.
For a further test, the system named is CUHN013 PDX. Description: PDX efficacy study. The class given is in vivo, Athymic Nude-Foxn1^nu mice. The gist of the method:
as §3

In test [15] the test system is 049C cells. Put plainly: SRB antiproliferative assay. Type of test: cell-based, human. As to conditions: read-out: IC50, antiproliferative.
In test [16] the test system is 013C cells. Put plainly: SRB antiproliferative assay. The class given is cell-based, human. Particulars: read-out: IC50, antiproliferative.
Test [17] has as its system 036C cells. Description: protein synthesis, methionine analog incorporation. Type of test: cell-based, human. As to conditions: 1nM.
The test system of the next test is Myc in 036C cells. Put plainly: Western blot densitometry of Myc. Type of test: cell-based, human. As to conditions: 24h.
For another test, the system named is 19 HNSCC cell lines. Put plainly: cell growth, CellTiter-Glo, 5 days. The class given is cell-based, human. As to conditions: read-out: average IC50, growth, average of 19 HNSCC lines.
The test system of test [18] is four non-transformed normal lines. Put plainly: clonogenic radio-modulation. Type of test: cell-based.
The test system of test [19] is HNSCC cell lines (013C, 036C, 049C, 067C). Put plainly: nonadherent sphere formation. The class given is cell-based, human. As to conditions: 1,000nM. The gist of the method:
as §1

Setting [20] is: SVC112 alone, 60mg/kg IP at 0h and 6h.
[21] abbreviates: radiation (3Gy) plus SVC112 60mg/kg.
The mark [22] stands for this setting: radiation plus SVC112, by day 28.

Read-outs that look alike come from different tables or passages of the source. Bounds are passed on as bounds.

“Meta Br-N-29-H derivative of RA-VII [SVC112]”: the IC50 with Det562 HNSCC cells [1] is around 15 nM; in the test on 036C cells [2], 3.8 nM; in the test on Det562 HNSCC cells [5], around 280 nM; in the test on 067C cells [10], 9.3 nM; in test [12] it was 81 ± 16 nM; in the test on 049C cells [15], 24.1 nM. Moreover, the IC50 with 013C cells [16] turned out to be 50.5 nM; in the test on 19 HNSCC cell lines, 155 nM. In addition, the Myc reduction in the test on Myc in 067C cells, in the test on Myc in 049C cells and in the test on Myc in 036C cells was above 80% throughout. The “inhibition of protein synthesis” value in the test with 013C cells [3] is recorded as ~ 50%; in [9], “Greater than 75%”. The sphere formation blocked is given as 100% in the test with 036C cells [4], 48% in the test with 049C cells [6], 79% with 067C cells [8] and 74% in the test on 013C cells [11]. Also, the “sphere formation by CSCs” value is on record as “formed fewer, albeit normal-sized spheres” in the test with CUHN013 CSCs; “blocked sphere formation” with CUHN004 CSCs; “blocked sphere formation” in the test with CUHN036 CSCs. Moreover, the “increase in captured ribosome protected fragments of DUSP1” value with 013C, 049C, 067C cells was 238 fold. Further, the “increase in captured ribosome protected fragments of MAFF” value in the test with 013C, 049C, 067C cells is on record as 346 fold. In addition, the “increase in captured ribosome protected fragments of NUAK2” value in the test with 013C, 049C, 067C cells is 666 fold. For the same compound, the “increase in captured ribosome protected fragments of SERTAD1” value with 013C, 049C, 067C cells worked out at 1699 fold. The “T/C (treatment vs control)” value in the test on CUHN004 PDX (radiation (3Gy) plus SVC112 60mg/kg, twice weekly, day 28) is given as 0.19±0.05; with CUHN036 PDX (setting [20]), 0.45±0.12; in the test on CUHN036 PDX (setting [21]), 0.08±0.08; in the test with CUHN047 PDX (setting [20]), 0.37±0.07; in the test on CUHN047 PDX (setting [21]) it was −0.02±0.03. For the same compound, the “decrease of CSC fraction (ALDH+CD44hi) in tumors” value in the test with CUHN004 PDX (radiation plus SVC112, day 28) stood at 7.9 fold; in the test on CUHN036 PDX (radiation plus SVC112, day 28), 10.4 fold; in the test on CUHN047 PDX (radiation plus SVC112, day 28), 7.6 fold; in the test on CUHN013 PDX (radiation plus SVC112, day 28) it was 2.4 fold. In addition, the “decrease of protein synthesis” value in the test with 067C cells [7] and in the test on 036C cells [17] was above 50% each time. In the test with CUHN036 PDX (radiation plus SVC112, after end of treatment), the “tumors that continued to regress and did not regrow after ending treatment” value is reported as “six of eight”. For the same compound, the “tumors with complete regression” value in the test on CUHN036 PDX (setting [22]) is reported as “four of twelve”; in the test on CUHN047 PDX (setting [22]), “six out of ten”. For the same compound, the suppression of translation in [9] is above 85%. For the same compound, the “Myc level, % of baseline” value with Myc in 013C cells is above 60%. The “dose-modifying factor (DMF) of radiation” value is reported as above 1 in [13] and “near or below 1” in [18]. The “release of eEF2 from the ribosome (immunoprecipitation of eEF2 with Rpl13a)” value in [14] is given as “blocked the release of eEF2 from the ribosome”. The tumor response result with CUHN013 PDX (SVC112 alone or with radiation, twice weekly) was “did not respond to any treatment”.

`COC(=O)C[C@](O)(CCCC(C)(C)O)C(=O)O[C@@H]1C(OC)=C[C@]23CCCN2CCc2cc4c(cc2[C@H]13)OCO4` [HHT, Homoharringtonine, reference compound]: in [19], the sphere formation entry is recorded as “blocked nearly all sphere formation”. For the same compound, in [9], the suppression of translation is above 85% and the “inhibition of protein synthesis” value is on record as “Greater than 75%”.
